ChEMBL document CHEMBL1157665, “Novel 4-thiazolidinone derivatives as potential antifungal and antibacterial drugs” (2010)
Values after ≈ are worked out from the molar mass of the structure shown.

Legend:
[1] = tested on: Pseudomonas aeruginosa; assay: Antibacterial activity against Pseudomonas aeruginosa ATCC 27853 after 72 hrs by serial sub-cultivation method; format: functional; settings: ATCC 27853, 72 h
In short: (§1)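 MBC was found by serial sub-cultivation of 2 µl from the MIC wells into plates holding 100 µl broth per well, then incubation for 72 h. MBC is the lowest concentration with no visible growth, i.e. 99.5% killing of the original inoculum. Bacterial inoculum was 1.0 × 10^4 cfu per well in LB broth. Duplicate, repeated three times.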

[2] = tested on: Proteus mirabilis; assay: Antibacterial activity against Proteus mirabilis after 72 hrs by serial sub-cultivation method; format: functional; in short: as §1
[3] = tested on: Staphylococcus aureus; assay: Antibacterial activity against Staphylococcus aureus ATCC 6538 after 72 hrs by serial sub-cultivation method; format: functional; settings: ATCC 6538, 72 h; in short: as §1
[4] = tested on: Aspergillus niger; assay: Antifungal activity against Aspergillus niger ATCC 6275 after 72 hrs by serial sub-cultivation method; format: functional; settings: ATCC 6275, 72 h
In short: (§2)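 MFC was found by serial sub-cultivation of 2 µl into plates holding 100 µl broth per well, then incubation 72 h at 28 °C. MFC is the lowest concentration with no visible growth, taken as 99.5% killing of the original inoculum. Spore inocula came from malt agar cultures washed with 0.85% saline and 0.1% Tween 80.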

[5] = tested on: Staphylococcus aureus; assay: Antibacterial activity against Staphylococcus aureus ATCC 6538 after 24 hrs; format: functional; settings: ATCC 6538, 24 h
In short: (§3)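 Broth microdilution MIC in 96-well plates. Compounds in LB broth with bacterial inoculum of 1.0 × 10^4 cfu per well, from suspensions adjusted with sterile saline to 1.0 × 10⁵ CFU/ml. Incubated 24 h at […] as printed. MIC taken as the lowest concentration with no visible growth under the binocular microscope. OD at 655 nm also read against blank. Streptomycin and ampicillin as positive controls. Duplicate, repeated three times.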

[6] = tested on: Proteus mirabilis; assay: Antibacterial activity against Proteus mirabilis after 24 hrs; format: functional; in short: as §3
[7] = tested on: Aspergillus fumigatus; assay: Antifungal activity against Aspergillus fumigatus plant isolate after 72 hrs by serial sub-cultivation method
[8] = tested on: Fulvia fulva; assay: Antifungal activity against Fulvia fulva TK 5318 after 72 hrs by serial dilution method; format: functional; settings: TK 5318, 72 h
In short: (§4)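 Fungi were kept on malt agar at 4 °C and sub-cultured monthly. Spores were washed off the agar with sterile 0.85% saline containing 0.1% Tween 80 (v/v). Modified microdilution in 96-well plates. MIC is the lowest concentration with no visible growth under the binocular microscope. Inoculum checked on malt agar for contamination and validity.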

[9] = tested on: Listeria monocytogenes; assay: Antibacterial activity against Listeria monocytogenes NCTC 7973 after 24 hrs; format: functional; settings: NCTC 7973, 24 h; in short: as §3
[10] = tested on: Listeria monocytogenes; assay: Antibacterial activity against Listeria monocytogenes NCTC 7973 after 72 hrs by serial sub-cultivation method; format: functional; settings: NCTC 7973, 72 h; in short: as §1
[11] = tested on: Micrococcus flavus; assay: Antibacterial activity against Micrococcus flavus ATCC 10240 after 24 hrs; format: functional; settings: ATCC 10240, 24 h; in short: as §3
[12] = tested on: Escherichia coli; assay: Antibacterial activity against Escherichia coli ATCC 35210 after 72 hrs by serial sub-cultivation method; format: functional; settings: ATCC 35210, 72 h; in short: as §1
[13] = tested on: Salmonella typhimurium; assay: Antibacterial activity against Salmonella Typhimurium ATCC 13311 after 24 hrs; format: functional, Salmonella enterica subsp. enterica serovar Typhimurium; settings: Salmonella enterica, ATCC 13311, 24 h; in short: as §3
[14] = tested on: Bacillus cereus; assay: Antibacterial activity against Bacillus cereus clinical isolate after 72 hrs by serial sub-cultivation method; format: functional; in short: as §1
[15] = tested on: Micrococcus flavus; assay: Antibacterial activity against Micrococcus flavus ATCC 10240 after 72 hrs by serial sub-cultivation method; format: functional; settings: ATCC 10240, 72 h; in short: as §1
[16] = tested on: Trichoderma viride; assay: Antifungal activity against Trichoderma viride IAM 5061 after 72 hrs by serial sub-cultivation method; format: functional; settings: IAM 5061, 72 h; in short: as §2
[17] = tested on: Aspergillus flavus; assay: Antifungal activity against Aspergillus flavus ATCC 9643 after 72 hrs by serial dilution method; format: functional; settings: ATCC 9643, 72 h; in short: as §4
[18] = tested on: Aspergillus versicolor; assay: Antifungal activity against Aspergillus versicolor ATCC 11730 after 72 hrs by serial sub-cultivation method; format: functional; settings: ATCC 11730, 72 h; in short: as §2
[19] = tested on: Penicillium ochrochloron; assay: Antifungal activity against Penicillium ochrochloron ATCC 9112 after 72 hrs by serial sub-cultivation method; format: functional; settings: ATCC 9112, 72 h; in short: as §2
[20] = tested on: Trichoderma viride; assay: Antifungal activity against Trichoderma viride IAM 5061 after 72 hrs by serial dilution method; format: functional; settings: IAM 5061, 72 h; in short: as §4
[21] = tested on: Aspergillus versicolor; assay: Antifungal activity against Aspergillus versicolor ATCC 11730 after 72 hrs by serial dilution method; format: functional; settings: ATCC 11730, 72 h; in short: as §4
[22] = tested on: Aspergillus niger; assay: Antifungal activity against Aspergillus niger ATCC 6275 after 72 hrs by serial dilution method; format: functional; settings: ATCC 6275, 72 h; in short: as §4
[23] = tested on: Salmonella typhimurium; assay: Antibacterial activity against Salmonella Typhimurium ATCC 13311 after 72 hrs by serial sub-cultivation method; format: functional, Salmonella enterica subsp. enterica serovar Typhimurium; settings: Salmonella enterica, ATCC 13311, 72 h; in short: as §1
[24] = tested on: Escherichia coli; assay: Antibacterial activity against Escherichia coli ATCC 35210 after 24 hrs; format: functional; settings: ATCC 35210, 24 h; in short: as §3
[25] = tested on: Talaromyces funiculosus; assay: Antifungal activity against Penicillium funiculosum ATCC 36839 after 72 hrs by serial sub-cultivation method; format: functional; settings: ATCC 36839, 72 h; in short: as §2
[26] = tested on: Pseudomonas aeruginosa; assay: Antibacterial activity against Pseudomonas aeruginosa ATCC 27853 after 24 hrs; format: functional; settings: ATCC 27853, 24 h; in short: as §3
[27] = tested on: Talaromyces funiculosus; assay: Antifungal activity against Penicillium funiculosum ATCC 36839 after 72 hrs by serial dilution method; format: functional; settings: ATCC 36839, 72 h; in short: as §4
[28] = tested on: Aspergillus flavus; assay: Antifungal activity against Aspergillus flavus ATCC 9643 after 72 hrs by serial sub-cultivation method; format: functional; settings: ATCC 9643, 72 h; in short: as §2
[29] = tested on: Penicillium ochrochloron; assay: Antifungal activity against Penicillium ochrochloron ATCC 9112 after 72 hrs by serial dilution method; format: functional; settings: ATCC 9112, 72 h; in short: as §4
[30] = tested on: Aspergillus fumigatus; assay: Antifungal activity against Aspergillus fumigatus plant isolate after 72 hrs by serial dilution method
[31] = tested on: Fulvia fulva; assay: Antifungal activity against Fulvia fulva TK 5318 after 72 hrs by serial sub-cultivation method; format: functional; settings: TK 5318, 72 h; in short: as §2
[32] = tested on: Bacillus cereus; assay: Antibacterial activity against Bacillus cereus clinical isolate after 24 hrs; format: functional; in short: as §3

SMILES | MBC [1] [µM] | MBC [2] [µM] | MBC [3] [µM] | MFC [4] [µM] | MIC [5] [µM] | MIC [6] [µM] | MFC [7] [µM] | MIC [8] [µM] | MIC [9] [µM] | MBC [10] [µM] | MIC [11] [µM] | MBC [12] [µM] | MIC [13] [µM] | MBC [14] [µM] | MBC [15] [µM] | MFC [16] [µM] | MIC [17] [µM] | MFC [18] [µM] | MFC [19] [µM] | MIC [20] [µM] | further results
O=C1N/C(=N/c2nc(C34CC5CC(CC(C5)C3)C4)cs2)S/C1=C\c1cccc([N+](=O)[O-])c1 | 43 (≈ 20.1 µg/mL) | 64.5 (≈ 30.1 µg/mL) | 43 (≈ 20.1 µg/mL) | 21.5 (≈ 10 µg/mL) | 21.5 (≈ 10 µg/mL) | 43 (≈ 20.1 µg/mL) | 21.5 (≈ 10 µg/mL) | 10.8 (≈ 5.04 µg/mL) | 21.5 (≈ 10 µg/mL) | 43 (≈ 20.1 µg/mL) | 21.5 (≈ 10 µg/mL) | 21.5 (≈ 10 µg/mL) | 10.8 (≈ 5.04 µg/mL) | 21.5 (≈ 10 µg/mL) | 43 (≈ 20.1 µg/mL) | 10.8 (≈ 5.04 µg/mL) | 16.1 (≈ 7.51 µg/mL) | 21.5 (≈ 10 µg/mL) | 21.5 (≈ 10 µg/mL) | 5.4 (≈ 2.52 µg/mL) | MIC [21]: 16.1 µM (≈ 7.51 µg/mL); MIC [22]: 10.8 µM (≈ 5.04 µg/mL); MBC [23]: 21.5 µM (≈ 10 µg/mL); MIC [24]: 21.5 µM (≈ 10 µg/mL); MFC [25]: 21.5 µM (≈ 10 µg/mL); MIC [26]: 21.5 µM (≈ 10 µg/mL); MIC [27]: 10.8 µM (≈ 5.04 µg/mL); MFC [28]: 21.5 µM (≈ 10 µg/mL); MIC [29]: 10.8 µM (≈ 5.04 µg/mL); MIC [30]: 16.1 µM (≈ 7.51 µg/mL); MFC [31]: 16.1 µM (≈ 7.51 µg/mL); MIC [32]: 16.1 µM (≈ 7.51 µg/mL)
O=C1N/C(=N/c2nc(C34CC5CC(CC(C5)C3)C4)cs2)S/C1=C\c1ccc([N+](=O)[O-])cc1 | 43 (≈ 20.1 µg/mL) | 64.5 (≈ 30.1 µg/mL) | 43 (≈ 20.1 µg/mL) | 21.5 (≈ 10 µg/mL) | 16.1 (≈ 7.51 µg/mL) | 43 (≈ 20.1 µg/mL) | 21.5 (≈ 10 µg/mL) | 16.1 (≈ 7.51 µg/mL) | 21.5 (≈ 10 µg/mL) | 43 (≈ 20.1 µg/mL) | 21.5 (≈ 10 µg/mL) | 43 (≈ 20.1 µg/mL) | 21.5 (≈ 10 µg/mL) | 21.5 (≈ 10 µg/mL) | 21.5 (≈ 10 µg/mL) | 21.5 (≈ 10 µg/mL) | 16.1 (≈ 7.51 µg/mL) | 21.5 (≈ 10 µg/mL) | 21.5 (≈ 10 µg/mL) | 10.8 (≈ 5.04 µg/mL) | MIC [21]: 16.1 µM (≈ 7.51 µg/mL); MIC [22]: 10.8 µM (≈ 5.04 µg/mL); MBC [23]: 21.5 µM (≈ 10 µg/mL); MIC [24]: 21.5 µM (≈ 10 µg/mL); MFC [25]: 21.5 µM (≈ 10 µg/mL); MIC [26]: 21.5 µM (≈ 10 µg/mL); MIC [27]: 21.5 µM (≈ 10 µg/mL); MFC [28]: 21.5 µM (≈ 10 µg/mL); MIC [29]: 16.1 µM (≈ 7.51 µg/mL); MIC [30]: 16.1 µM (≈ 7.51 µg/mL); MFC [31]: 21.5 µM (≈ 10 µg/mL); MIC [32]: 21.5 µM (≈ 10 µg/mL)
O=C1CS/C(=N/c2nc(C34CC5CC(CC(C5)C3)C4)cs2)N1 | 47.6 (≈ 15.9 µg/mL) | 71.7 (≈ 23.9 µg/mL) | 47.6 (≈ 15.9 µg/mL) | 23.8 (≈ 7.94 µg/mL) | 23.8 (≈ 7.94 µg/mL) | 47.6 (≈ 15.9 µg/mL) | 23.8 (≈ 7.94 µg/mL) | 6 (≈ 2 µg/mL) | 23.8 (≈ 7.94 µg/mL) | 47.6 (≈ 15.9 µg/mL) | 23.8 (≈ 7.94 µg/mL) | 47.6 (≈ 15.9 µg/mL) | 23.8 (≈ 7.94 µg/mL) | 23.8 (≈ 7.94 µg/mL) | 47.6 (≈ 15.9 µg/mL) | 23.8 (≈ 7.94 µg/mL) | 17.9 (≈ 5.97 µg/mL) | 33.5 (≈ 11.2 µg/mL) | 23.8 (≈ 7.94 µg/mL) | 11.9 (≈ 3.97 µg/mL) | MIC [21]: 23.8 µM (≈ 7.94 µg/mL); MIC [22]: 11.9 µM (≈ 3.97 µg/mL); MBC [23]: 47.6 µM (≈ 15.9 µg/mL); MIC [24]: 23.8 µM (≈ 7.94 µg/mL); MFC [25]: 23.8 µM (≈ 7.94 µg/mL); MIC [26]: 17.9 µM (≈ 5.97 µg/mL); MIC [27]: 17.9 µM (≈ 5.97 µg/mL); MFC [28]: 23.8 µM (≈ 7.94 µg/mL); MIC [29]: 6 µM (≈ 2 µg/mL); MIC [30]: 11.9 µM (≈ 3.97 µg/mL); MFC [31]: 11.9 µM (≈ 3.97 µg/mL); MIC [32]: 17.9 µM (≈ 5.97 µg/mL)
